By IC50 is commonly meant the concentration needed to halve the response being measured. Read a low IC50 as higher potency. By inhibition is commonly meant the drop in the measured response relative to a control, in per cent.

Test [1] addresses T1, Serine/threonine-protein kinase ULK2 (Homo sapiens, UniProt Q8IYT8).
T1 sequence (Q8IYT8 whole entry): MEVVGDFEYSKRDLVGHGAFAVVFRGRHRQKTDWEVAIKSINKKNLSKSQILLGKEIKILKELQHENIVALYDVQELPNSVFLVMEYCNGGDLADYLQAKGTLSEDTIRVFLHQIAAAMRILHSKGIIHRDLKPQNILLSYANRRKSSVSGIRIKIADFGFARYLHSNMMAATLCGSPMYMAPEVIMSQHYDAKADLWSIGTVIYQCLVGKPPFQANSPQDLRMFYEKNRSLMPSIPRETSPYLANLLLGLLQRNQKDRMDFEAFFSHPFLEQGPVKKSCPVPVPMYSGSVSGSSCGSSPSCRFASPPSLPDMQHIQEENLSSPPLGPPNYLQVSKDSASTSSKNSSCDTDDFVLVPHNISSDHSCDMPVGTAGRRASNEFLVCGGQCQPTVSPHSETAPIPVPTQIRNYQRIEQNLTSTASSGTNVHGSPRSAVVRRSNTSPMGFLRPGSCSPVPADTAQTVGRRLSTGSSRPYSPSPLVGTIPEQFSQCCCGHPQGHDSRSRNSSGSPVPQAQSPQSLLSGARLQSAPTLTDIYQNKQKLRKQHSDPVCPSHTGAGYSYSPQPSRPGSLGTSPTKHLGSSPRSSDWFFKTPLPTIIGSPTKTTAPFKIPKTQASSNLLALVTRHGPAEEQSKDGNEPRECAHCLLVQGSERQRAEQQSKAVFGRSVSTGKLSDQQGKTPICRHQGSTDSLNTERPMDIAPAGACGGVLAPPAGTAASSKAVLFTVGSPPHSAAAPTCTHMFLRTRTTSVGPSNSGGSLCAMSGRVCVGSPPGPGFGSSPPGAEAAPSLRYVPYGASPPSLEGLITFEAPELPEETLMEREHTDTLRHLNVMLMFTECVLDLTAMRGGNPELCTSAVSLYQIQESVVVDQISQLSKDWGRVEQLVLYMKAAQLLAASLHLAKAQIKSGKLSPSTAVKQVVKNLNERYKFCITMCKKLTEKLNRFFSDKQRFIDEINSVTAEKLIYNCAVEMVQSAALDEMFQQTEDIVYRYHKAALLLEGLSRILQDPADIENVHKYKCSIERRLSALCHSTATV
As to the kind of experiment: Inhibition of human ULK2.

Test [2] has as its target T2, Serine/threonine-protein kinase ULK1 (Homo sapiens) (UniProt O75385).
T2 sequence (whole entry): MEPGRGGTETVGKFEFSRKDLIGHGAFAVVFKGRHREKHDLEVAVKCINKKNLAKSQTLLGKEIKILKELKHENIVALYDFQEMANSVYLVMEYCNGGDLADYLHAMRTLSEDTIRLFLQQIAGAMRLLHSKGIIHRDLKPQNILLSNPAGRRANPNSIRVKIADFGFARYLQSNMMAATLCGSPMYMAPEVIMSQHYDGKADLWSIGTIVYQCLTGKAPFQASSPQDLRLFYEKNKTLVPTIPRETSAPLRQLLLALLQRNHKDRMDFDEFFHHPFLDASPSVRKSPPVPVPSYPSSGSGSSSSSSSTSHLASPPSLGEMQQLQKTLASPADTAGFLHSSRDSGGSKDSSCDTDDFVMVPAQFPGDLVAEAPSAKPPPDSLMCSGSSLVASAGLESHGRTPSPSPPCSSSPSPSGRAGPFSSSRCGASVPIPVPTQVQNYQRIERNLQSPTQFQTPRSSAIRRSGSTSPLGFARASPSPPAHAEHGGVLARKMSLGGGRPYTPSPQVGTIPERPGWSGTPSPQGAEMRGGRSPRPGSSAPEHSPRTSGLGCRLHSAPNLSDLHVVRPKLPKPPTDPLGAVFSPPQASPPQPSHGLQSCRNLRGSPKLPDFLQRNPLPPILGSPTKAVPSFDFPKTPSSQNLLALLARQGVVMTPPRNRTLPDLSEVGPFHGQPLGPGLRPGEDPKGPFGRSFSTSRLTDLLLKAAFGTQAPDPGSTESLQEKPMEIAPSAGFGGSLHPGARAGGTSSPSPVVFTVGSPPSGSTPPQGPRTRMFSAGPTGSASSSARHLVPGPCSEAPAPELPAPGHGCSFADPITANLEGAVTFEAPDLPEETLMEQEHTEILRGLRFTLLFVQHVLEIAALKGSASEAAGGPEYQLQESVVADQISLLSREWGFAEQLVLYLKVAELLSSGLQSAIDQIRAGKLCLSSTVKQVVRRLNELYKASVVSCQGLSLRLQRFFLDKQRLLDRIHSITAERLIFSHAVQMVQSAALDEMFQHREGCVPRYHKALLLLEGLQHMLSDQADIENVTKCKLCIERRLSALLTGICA
As to the kind of experiment: Inhibition of ULK1 phosphorylation at Ser15 residue in HEK293 cells incubated for 1 hr by chemiluminescence based immunoblotting analysis. Format: cell-based. The note with it: HEK293T, dose <= 20.0 µM. In general terms: In western blotting, separated proteins are transferred to a membrane and probed.

The target of test [3] is Proto-oncogene tyrosine-protein kinase Src (Homo sapiens) (UniProt P12931). As to the kind of experiment: Inhibition of human recombinant SRC at 15 nM related to control ULK1.
Sequence of Proto-oncogene tyrosine-protein kinase Src (Homo sapiens) (P12931 2-536 limits assumed): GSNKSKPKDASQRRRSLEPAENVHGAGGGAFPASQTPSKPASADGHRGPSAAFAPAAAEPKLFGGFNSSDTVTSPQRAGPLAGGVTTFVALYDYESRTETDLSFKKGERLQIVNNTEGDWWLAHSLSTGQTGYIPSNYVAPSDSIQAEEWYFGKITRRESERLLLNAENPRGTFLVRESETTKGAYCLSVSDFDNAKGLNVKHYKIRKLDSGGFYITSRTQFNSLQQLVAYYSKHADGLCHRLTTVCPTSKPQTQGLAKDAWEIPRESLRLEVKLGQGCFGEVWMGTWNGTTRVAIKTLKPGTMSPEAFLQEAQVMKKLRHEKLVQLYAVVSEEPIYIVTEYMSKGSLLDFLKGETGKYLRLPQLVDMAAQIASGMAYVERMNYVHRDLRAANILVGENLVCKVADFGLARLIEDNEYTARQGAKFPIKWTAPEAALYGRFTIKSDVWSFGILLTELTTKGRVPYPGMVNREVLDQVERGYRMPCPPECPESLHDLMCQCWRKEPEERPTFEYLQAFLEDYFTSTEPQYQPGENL
Test [4] addresses Cyclin-dependent kinase 5 (Homo sapiens) (UniProt Q00535). As to the kind of experiment: Inhibition of human recombinant CDK5 at 40 nM in presence of ATP by radiometric assay relative to control.
Test [5] concerns the target Serine/threonine-protein kinase PAK 6 (Homo sapiens) (UniProt Q9NQU5). As to the kind of experiment: Inhibition of human recombinant PAK6 at 40 nM in presence of ATP by radiometric assay relative to control.
Test [6] addresses Serine-protein kinase ATM (Homo sapiens) (UniProt Q13315). As to the kind of experiment: Inhibition of human recombinant ATM at 40 nM related to control ULK1. The essentials: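 Radiometric activity assays in a panel of 327 human recombinant kinases, each run in duplicate at one inhibitor concentration. Activity remaining is expressed as percent of vehicle control, and percent inhibition is calculated as 100% minus percent activity remaining.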

In test [7] the target is Cell division cycle 7-related protein kinase (Homo sapiens) (UniProt O00311). As to the kind of experiment: Inhibition of human recombinant CDC7 at 500 nM related to control ULK1.
Sequence of Cell division cycle 7-related protein kinase (Homo sapiens) (O00311 whole entry, looked up): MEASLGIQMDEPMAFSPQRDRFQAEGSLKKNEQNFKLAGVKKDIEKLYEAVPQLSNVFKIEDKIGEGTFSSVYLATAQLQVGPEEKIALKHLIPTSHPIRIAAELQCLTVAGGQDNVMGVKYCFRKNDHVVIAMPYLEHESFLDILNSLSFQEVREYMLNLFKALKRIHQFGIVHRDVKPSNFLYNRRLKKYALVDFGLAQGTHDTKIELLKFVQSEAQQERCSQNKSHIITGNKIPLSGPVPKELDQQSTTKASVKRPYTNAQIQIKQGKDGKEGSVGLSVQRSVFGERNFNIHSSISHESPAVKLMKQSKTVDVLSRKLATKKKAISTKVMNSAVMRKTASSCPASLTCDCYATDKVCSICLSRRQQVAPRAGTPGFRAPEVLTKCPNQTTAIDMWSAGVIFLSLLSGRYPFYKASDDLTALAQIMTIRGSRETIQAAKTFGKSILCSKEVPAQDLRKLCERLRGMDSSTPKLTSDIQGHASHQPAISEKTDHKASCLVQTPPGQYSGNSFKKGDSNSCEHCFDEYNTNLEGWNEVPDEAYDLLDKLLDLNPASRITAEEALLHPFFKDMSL
Test [8] deals with Serine/threonine-protein kinase pim-2 (Homo sapiens) (UniProt Q9P1W9). As to the kind of experiment: Inhibition of human recombinant PIM2 at 500 nM related to control ULK1.
Sequence of Serine/threonine-protein kinase pim-2 (Homo sapiens) (Q9P1W9 whole entry, looked up): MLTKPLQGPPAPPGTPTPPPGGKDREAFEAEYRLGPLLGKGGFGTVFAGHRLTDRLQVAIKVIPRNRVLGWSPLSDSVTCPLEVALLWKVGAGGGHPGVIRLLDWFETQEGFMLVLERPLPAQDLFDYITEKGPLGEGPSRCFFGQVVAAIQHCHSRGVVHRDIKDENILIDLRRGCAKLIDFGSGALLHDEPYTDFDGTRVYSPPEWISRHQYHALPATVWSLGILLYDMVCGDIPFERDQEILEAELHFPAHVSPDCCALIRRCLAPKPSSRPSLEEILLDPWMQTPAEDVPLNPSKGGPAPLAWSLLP

Sequence of Serine/threonine-protein kinase PAK 6 (Homo sapiens) (Q9NQU5 whole entry, looked up): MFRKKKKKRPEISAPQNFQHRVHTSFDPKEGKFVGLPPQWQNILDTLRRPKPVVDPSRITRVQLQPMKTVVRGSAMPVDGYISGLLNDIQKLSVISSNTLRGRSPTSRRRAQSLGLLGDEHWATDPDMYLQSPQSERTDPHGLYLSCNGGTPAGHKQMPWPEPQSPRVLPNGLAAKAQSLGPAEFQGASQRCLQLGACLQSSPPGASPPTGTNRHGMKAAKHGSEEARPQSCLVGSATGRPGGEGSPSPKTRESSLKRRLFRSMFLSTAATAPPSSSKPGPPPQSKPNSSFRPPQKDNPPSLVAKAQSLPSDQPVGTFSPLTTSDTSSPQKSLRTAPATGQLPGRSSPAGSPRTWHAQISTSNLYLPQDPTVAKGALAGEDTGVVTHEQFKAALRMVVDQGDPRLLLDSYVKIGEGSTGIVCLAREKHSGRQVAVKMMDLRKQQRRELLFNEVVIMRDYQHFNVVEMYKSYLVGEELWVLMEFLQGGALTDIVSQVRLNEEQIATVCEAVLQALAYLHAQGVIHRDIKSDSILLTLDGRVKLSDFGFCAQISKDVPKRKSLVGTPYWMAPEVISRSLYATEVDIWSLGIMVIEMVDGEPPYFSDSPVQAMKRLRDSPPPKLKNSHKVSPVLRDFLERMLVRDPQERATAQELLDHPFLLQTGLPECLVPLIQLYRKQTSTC
Sequence of Cyclin-dependent kinase 5 (Homo sapiens) (Q00535 whole entry, looked up): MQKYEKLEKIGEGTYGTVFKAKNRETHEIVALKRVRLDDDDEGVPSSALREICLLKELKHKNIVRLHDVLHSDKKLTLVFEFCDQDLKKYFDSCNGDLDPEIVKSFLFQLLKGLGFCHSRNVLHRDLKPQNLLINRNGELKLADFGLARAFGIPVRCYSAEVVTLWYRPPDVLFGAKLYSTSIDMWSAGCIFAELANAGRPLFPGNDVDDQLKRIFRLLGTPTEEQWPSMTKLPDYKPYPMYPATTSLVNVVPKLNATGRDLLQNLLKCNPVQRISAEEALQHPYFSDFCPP

On to `CC(C)[C@H](NC(=O)c1cc(-c2cnn3cc(-c4ccc(OCCN5CCCCC5)cc4)cnc23)cs1)C(F)(F)F`, for which, in test [1], the IC50 turned out to be 2.6 nM. Moreover, the inhibition entry in test [2] is “Dose-Dependent Effect”. Also, the fold change (FC) in test [3] stood at 0.17.

In test [1], `O=C(N[C@@H](C1CC1)C(F)(F)F)c1cc(-c2cnn3cc(-c4ccc(F)cc4)cnc23)cs1` came in with an IC50 of 30 nM. The inhibition result in test [2] is “Dose-Dependent Effect”; in test [4], 47%; in test [5] it was 7%. Moreover, the fold change (FC) in test [6] stood at 0.07.

With `CNC(=O)c1ccccc1Oc1nc(Nc2cc(OC)c(OC)c(OC)c2)ncc1Br`, half-maximal inhibition in test [1] (IC50) was put at 212 nM. The inhibition entry in test [2] was “Dose-Dependent Effect”. In addition, the fold change (FC) in test [7] stood at 0; in test [8], 0.03.

For the origin of these results see ChEMBL document CHEMBL5653631, “A Potent and Selective ULK1 Inhibitor Suppresses Autophagy and Sensitizes Cancer Cells to Nutrient Stress” (iScience, 2018).
